Experimental data taken from ChEMBL document CHEMBL1240502, “Therapeutic effects of cantharidin analogues without bridging ether oxygen on human hepatocellular carcinoma cells” (Eur J Med Chem, 2010).
Calls of active or inactive are those of the source. The rule behind the calls is not given here.

Tests used:
[1] = system: HepG2; test: Cytotoxicity against human HepG2 cells after 48 hrs by MTT assay; assay type: functional, cell-based; settings: HepG2, 48 h
Method in brief: (§1)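 Cells seeded in 24-well plates at 1 × 10⁵ cells/well, allowed 12 h, then exposed to test chemical or vehicle for 48 h, in triplicate. Medium replaced with MTT in PBS (pH 7.4) for 4 h at 37 °C; formazan dissolved in DMSO and read at 540 nm. Viability = (test − background)/(control − background) × 100.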

[2] = system: SK-HEP1; test: Cytotoxicity against human SKHEP1 cells after 48 hrs by MTT assay; assay type: functional, cell-based; settings: SK-HEP1, 48 h; method in brief: as §1
[3] = system: Hepatocyte; test: Cytotoxicity against rat hepatocyte cells after 48 hrs by MTT assay; assay type: cell-based; method in brief: as §1
[4] = Cytotoxicity against rat hepatocyte cells assessed as survival at 200 uM after 48 hrs by MTT assay; assay type: cell-based; settings: rat hepatocytes, read-out: Activity; method in brief: as §1
[5] = system: HepG2; test: Cytotoxicity against human HepG2 cells at 50 uM after 48 hrs by MTT assay; assay type: functional, cell-based; method in brief: as §1
[6] = system: SK-HEP1; test: Cytotoxicity against human SKHEP1 cells at 50 uM after 48 hrs by MTT assay; assay type: functional, cell-based; method in brief: as §1
[7] = system: Hepatocyte; test: Cytotoxicity against rat hepatocyte cells at 50 uM after 48 hrs by MTT assay; assay type: cell-based; settings: hepatocytes; method in brief: as §1

| SMILES | IC50 [1] [µM] | IC50 [2] [µM] | IC50 [3] [µM] | viability at 48 h, 200 µM [4] [%] | Activity [5] | Activity [6] | Activity [7] |
| --- | --- | --- | --- | --- | --- | --- | --- |
| O=C1OC(=O)c2cc(Oc3ccc4c(c3)C(=O)OC4=O)ccc21 | 121 | 199 | > 200 | 80 | Active | Active | Non-toxic |
| Cc1ccc2c(c1)C(=O)N(c1nccs1)C2=O | > 200 | > 200 | > 200 |  |  |  |  |
| C[C@@]12C(=O)OC(=O)[C@]1(C)[C@H]1CC[C@@H]2O1 [CANTHARIDIN] | 11 | 34 | 21 |  |  |  |  |
| O=C1c2ccccc2C(=O)N1c1nccs1 | > 200 | > 200 | > 200 |  |  |  |  |
| O=C1C2C(C(=O)N1c1nccs1)[C@H]1C=C[C@@H]2CC1 (stereo partly drawn) | > 200 | > 200 | > 200 |  |  |  |  |
| O=C1OC(=O)C2C3CCC(O3)C12 (stereo not drawn) [DEMETHYL-CANTHARIDIN] | 74 | 126 | 75 |  |  |  |  |
| Cc1ccc2c(c1)C(=O)N(c1nc3ccccc3s1)C2=O | > 200 | > 200 | > 200 |  |  |  |  |
| O=C1C2C(C(=O)N1c1nc3ccccc3s1)[C@H]1C=C[C@@H]2CC1 (stereo partly drawn) | > 200 | > 200 | > 200 |  |  |  |  |
| Cc1cnc(N2C(=O)C3C(C2=O)[C@H]2C=C[C@@H]3CC2)s1 (stereo partly drawn) | > 200 | > 200 | > 200 |  |  |  |  |
| Cc1cnc(N2C(=O)c3ccccc3C2=O)s1 | > 200 | > 200 | > 200 |  |  |  |  |
| Cc1cnc(/N=C2\OC(=O)C3C2[C@@H]2C=C[C@H]3CC2)s1 (stereo partly drawn) | 92 | > 200 | > 200 | 80 | Active | Active | Non-toxic |
| O=C1OC(=O)[C@H]2[C@@H]1[C@H]1C=C[C@@H]2C1 | 62 | 151 | > 200 | 80 | Active | Active | Non-toxic |
